# From ChEMBL document CHEMBL4052805, “Discovery of novel 4(1H)-quinolone derivatives as potential antiproliferative and apoptosis inducing agents” (Bioorg Med Chem Lett, 2017)
# Where a name gives a salt, the structure may show the parent alone. The source made the active and inactive calls. The rule behind the calls is not given here.
# Key:
# HepG2 [1] = assay: Cytotoxicity against human HepG2 cells assessed as reduction in cell viability after 24 hrs by MTT assay; conditions: HepG2, 24 h
# MCF7 = assay: Cytotoxicity against human MCF7 cells assessed as reduction in cell viability after 24 hrs by MTT assay; conditions: MCF7, 24 h
# HEp-2 = assay: Cytotoxicity against human Hep2 cells assessed as reduction in cell viability after 24 hrs by MTT assay; conditions: HEp-2, 24 h
# BGC-823 = assay: Cytotoxicity against human BGC823 cells assessed as reduction in cell viability after 24 hrs by MTT assay; conditions: BGC-823, 24 h
# HeLa = assay: Cytotoxicity against human HeLa cells assessed as reduction in cell viability after 24 hrs by MTT assay
# HCT-8 = assay: Cytotoxicity against human HCT8 cells assessed as reduction in cell viability after 24 hrs by MTT assay; conditions: HCT-8, 24 h
# PC-3 = assay: Cytotoxicity against human PC3 cells assessed as reduction in cell viability after 24 hrs by MTT assay; conditions: PC-3, 24 h
# [2] = molecular target: Cellular tumor antigen p53 (Homo sapiens) (UniProt P04637); assay: Activation of p53 (unknown origin) transfected in human HepG2 cells at 4 uM after 24 hrs by dual-luciferase assay relative to control; format: cell-based
# Chain of Cellular tumor antigen p53 (Homo sapiens) (P04637 whole entry, looked up): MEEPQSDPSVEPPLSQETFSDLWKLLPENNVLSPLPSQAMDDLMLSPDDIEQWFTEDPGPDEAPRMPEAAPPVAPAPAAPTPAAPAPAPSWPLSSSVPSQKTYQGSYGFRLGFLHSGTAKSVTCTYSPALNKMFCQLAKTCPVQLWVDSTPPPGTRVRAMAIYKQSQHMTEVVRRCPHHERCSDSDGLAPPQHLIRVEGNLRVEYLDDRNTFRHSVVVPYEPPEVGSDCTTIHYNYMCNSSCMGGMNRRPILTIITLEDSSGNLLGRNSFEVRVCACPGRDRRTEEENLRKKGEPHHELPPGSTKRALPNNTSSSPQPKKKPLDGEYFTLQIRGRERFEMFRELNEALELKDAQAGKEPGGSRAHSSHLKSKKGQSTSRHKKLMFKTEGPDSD
# How it was run: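 HepG2 cells transfected with the pathway reporter for 24 h, then exposed to 4 μM compound for a further 24 h; reporter activity read by dual-luciferase assay.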
# HepG2 [3] = assay: Induction of apoptosis in human HepG2 cells assessed as increase in Bak protein expression at 10 to 20 ug/ml after 24 hrs by Western blot analysis; format: functional, cell-based
# HepG2 [4] = assay: Induction of DNA damage in human HepG2 cells assessed as increase in PARP level after 24 hrs by Western blot analysis; format: functional, cell-based
# HepG2 [5] = assay: Antiproliferative activity against human HepG2 cells up to 100 uM by CCK-8 assay; format: functional, cell-based; conditions: TDE = time-dependent effect
# How it was run: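 HepG2 cells were seeded and left 24 h, then treated with a range of compound concentrations for 24 h. Viability was read by CCK-8 assay.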
# HepG2 [6] = assay: Induction of apoptosis in human HepG2 cells assessed as early apoptotic cells at 20 ug/ml after 24 hrs by annexin V-FITC/propidium iodide staining based flow cytometry (reference value: 6.56%); format: functional
# HepG2 [7] = assay: Induction of apoptosis in human HepG2 cells assessed as viable cells at 20 ug/ml after 24 hrs by annexin V-FITC/propidium iodide staining based flow cytometry (reference value: 89.59%); format: functional; conditions: HepG2, 24 h, read-out: Activity
# HepG2 [8] = assay: Downregulation of CDK1 expression in human HepG2 cells after 24 hrs by Western blot analysis; format: functional, cell-based
# HepG2 [9] = assay: Induction of apoptosis in human HepG2 cells assessed as early apoptotic cells at 10 ug/ml after 24 hrs by annexin V-FITC/propidium iodide staining based flow cytometry (reference value: 6.56%); format: functional
# HepG2 [10] = assay: Induction of apoptosis in human HepG2 cells after 24 hrs by annexin V-FITC/propidium iodide staining based flow cytometry; format: functional, cell-based
# HepG2 [11] = assay: Induction of apoptosis in human HepG2 cells assessed as necrotic cells at 20 ug/ml after 24 hrs by annexin V-FITC/propidium iodide staining based flow cytometry (reference value: 0.36%); format: functional
# HepG2 [12] = assay: Induction of DNA damage in human HepG2 cells assessed as increase in caspase-3 level after 24 hrs by Western blot analysis; format: functional, cell-based
# HepG2 [13] = assay: Induction of apoptosis in human HepG2 cells assessed as necrotic cells at 10 ug/ml after 24 hrs by annexin V-FITC/propidium iodide staining based flow cytometry (reference value: 0.36%); format: functional
# HepG2 [14] = assay: Cell cycle arrest in human HepG2 cells assessed as accumulation at G2/M phase after 24 hrs by propidium iodide staining based flow cytometry; format: functional
# HepG2 [15] = assay: Downregulation of cyclin B1 expression in human HepG2 cells after 24 hrs by Western blot analysis; format: functional, cell-based
# HepG2 [16] = assay: Anticlonogenic activity against human HepG2 cells at 10 uM treated for 24 hrs measured after 6 days by crystal violet staining based assay; format: functional, cell-based
# HepG2 [17] = assay: Increase in p53 expression in human HepG2 cells at 10 to 20 ug/ml after 24 hrs by Western blot analysis; format: functional, cell-based
# HepG2 [18] = assay: Induction of apoptosis in human HepG2 cells assessed as late apoptotic cells at 10 ug/ml after 24 hrs by annexin V-FITC/propidium iodide staining based flow cytometry (reference value: 3.50%); format: functional
# HepG2 [19] = assay: Induction of apoptosis in human HepG2 cells assessed as late apoptotic cells at 20 ug/ml after 24 hrs by annexin V-FITC/propidium iodide staining based flow cytometry (reference value: 3.50%); format: functional
# [20] = molecular target: Cellular tumor antigen p53 (Homo sapiens) (UniProt P04637); assay: Activation of p53 in human HepG2 cells assessed as increase in p21 expression at 10 to 20 ug/ml after 24 hrs by Western blot analysis; format: cell-based
# HepG2 [21] = assay: Induction of apoptosis in human HepG2 cells assessed as viable cells at 10 ug/ml after 24 hrs by annexin V-FITC/propidium iodide staining based flow cytometry (reference value: 89.59%); format: functional; conditions: HepG2, 24 h, read-out: Activity
compound,measurement,setting,value
CCCCn1cc(C(=O)NCCCN)c(=O)c2ccc(Cl)cc21,IC50,HepG2 [1],5.23 µM
same,IC50,MCF7,12.6 µM
same,IC50,HEp-2,21.7 µM
same,IC50,BGC-823,16.6 µM
same,IC50,HeLa,15 µM
same,IC50,HCT-8,22.3 µM
same,IC50,PC-3,12 µM
COc1cccc2c1C(=O)c1c(O)c3c(c(O)c1C2=O)C[C@@](O)(C(=O)CO)C[C@@H]3O[C@H]1C[C@H](N)[C@H](O)[C@H](C)O1 [DOXORUBICIN HYDROCHLORIDE],IC50,HepG2 [1],< 1 µM
same,IC50,MCF7,< 1 µM
same,IC50,HEp-2,< 1 µM
same,IC50,BGC-823,< 1 µM
same,IC50,HeLa,< 1 µM
same,IC50,HCT-8,< 1 µM
same,IC50,PC-3,< 1 µM
Oc1ccnc2cc(Cl)ccc12,IC50,HepG2 [1],> 50 µM
same,IC50,MCF7,> 50 µM
same,IC50,HEp-2,> 50 µM
same,IC50,BGC-823,> 50 µM
same,IC50,HeLa,> 50 µM
same,IC50,HCT-8,> 50 µM
same,IC50,PC-3,> 50 µM
CCn1cc(C(=O)NCCCN)c(=O)c2ccc(Cl)cc21,IC50,HepG2 [1],13.8 µM
same,IC50,MCF7,35.5 µM
same,IC50,HEp-2,28.2 µM
same,IC50,BGC-823,30.2 µM
same,IC50,HeLa,20 µM
same,IC50,HCT-8,31.6 µM
same,IC50,PC-3,12.6 µM
C=CCn1cc(C(=O)NCCCN)c(=O)c2ccc(Cl)cc21,IC50,HepG2 [1],17 µM
same,IC50,MCF7,31.6 µM
same,IC50,HEp-2,36.5 µM
same,IC50,BGC-823,20 µM
same,IC50,HeLa,22.4 µM
same,IC50,HCT-8,34.7 µM
same,IC50,PC-3,13.2 µM
NCCCNC(=O)c1cn(Cc2ccccc2)c2cc(Cl)ccc2c1=O,IC50,HepG2 [1],5.42 µM
same,IC50,MCF7,5.02 µM
same,IC50,HEp-2,8.31 µM
same,IC50,BGC-823,6.71 µM
same,IC50,HeLa,4.54 µM
same,IC50,HCT-8,14.5 µM
same,IC50,PC-3,9.12 µM
Cl.NCCCNC(=O)c1cn(CCCc2ccccc2)c2cc(Cl)ccc2c1=O,fold change (FC),[2],1.5
same,Activity,HepG2 [3],Active
same,Activity,HepG2 [4],Dose-dependent effect
same,Activity,HepG2 [5],Tde
same,Activity,HepG2 [6],10.72%
same,IC50,HepG2 [1],< 1 µM
same,viability at 20 µg/mL,HepG2 [7],66.3%
same,Activity,HepG2 [8],Dose-dependent effect
same,Activity,HepG2 [9],7.01%
same,IC50,MCF7,3.12 µM
same,IC50,HEp-2,3.24 µM
same,Activity,HepG2 [10],Dose-dependent effect
same,IC50,BGC-823,3.2 µM
same,Activity,HepG2 [11],4.5%
same,IC50,HeLa,2.31 µM
same,Activity,HepG2 [12],Dose-dependent effect
same,IC50,HCT-8,6.03 µM
same,Activity,HepG2 [13],0.75%
same,Activity,HepG2 [14],Dose-dependent effect
same,Activity,HepG2 [15],Dose-dependent effect
same,Activity,HepG2 [16],Active
same,Activity,HepG2 [17],Active
same,IC50,PC-3,6.92 µM
same,Activity,HepG2 [18],3.71%
same,Activity,HepG2 [19],18.44%
same,Activity,[20],Active
same,viability at 10 µg/mL,HepG2 [21],88.5%
